Measured values published in ChEMBL document CHEMBL1138555, “N-acylated and N,N'-diacylated imidazolidine-2-thione derivatives and N,N'-diacylated tetrahydropyrimidine-2(1H)-thione analogues: synthesis and antiproliferative activity” (Eur J Med Chem, 2009).

Experiments:
LOX IMVI = assay: Growth inhibition of human LOXIMVI cells after 48 hrs by sulforhodamine B assay; assay type: functional
How it was run: (§1)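 NCI screen panel. Five 10-fold concentrations from 10^-4 to 10^-8 M. Exposure for the last 48 h of a 72 h incubation. Growth estimated by sulforhodamine B protein assay. GI50 is the concentration giving 50% growth inhibition. Where that level was not reached or was exceeded, the value is given as above or below the highest or lowest concentration tested.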

BT-549 = assay: Growth inhibition of human BT549 cells after 48 hrs by sulforhodamine B assay; assay type: functional; conditions: BT-549, 48 h; how it was run: as §1
786-0 = assay: Growth inhibition of human 786-0 cells after 48 hrs by sulforhodamine B assay; assay type: functional; conditions: 786-0, 48 h; how it was run: as §1
SK-MEL-28 = assay: Growth inhibition of human SK-MEL-28 cells after 48 hrs by sulforhodamine B assay; assay type: functional; conditions: SK-MEL-28, 48 h; how it was run: as §1
PC-3 = assay: Growth inhibition of human PC3 cells after 48 hrs by sulforhodamine B assay; assay type: functional; conditions: PC-3, 48 h; how it was run: as §1
NCI-H322M = assay: Growth inhibition of human NCI-H322M cells after 48 hrs by sulforhodamine B assay; assay type: functional; how it was run: as §1
CCRF-CEM = assay: Growth inhibition of human CCRF-CEM cells after 48 hrs by sulforhodamine B assay; assay type: functional; how it was run: as §1
SN12C = assay: Growth inhibition of human SN12C cells after 48 hrs by sulforhodamine B assay; assay type: functional
How it was run: (§2)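 NCI in vitro panel screen. Compounds tested at five 10-fold dilutions, 10^-4 to 10^-8 M. Cells in 96-well plates were exposed for the last 48 h of a 72 h incubation. Viability/growth was read by sulforhodamine B protein assay. GI50 is the concentration giving 50% growth inhibition. Values beyond the tested range are reported as greater or less than the maximum or minimum concentration.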

MOLT-4 = assay: Growth inhibition of human MOLT4 cells after 48 hrs by sulforhodamine B assay; assay type: functional; conditions: MOLT-4, 48 h; how it was run: as §1
MDA-N = assay: Growth inhibition of human MDA-N cells after 48 hrs by sulforhodamine B assay; assay type: functional
How it was run: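 NCI screen panel. Five 10-fold concentrations from 10^-4 to 10^-8 M. Exposure for the last 48 h of a 72 h incubation. Growth estimated by sulforhodamine B protein assay. Where that level was not reached or was exceeded, the value is given as above or below the highest or lowest concentration tested.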

OVCAR-5 = assay: Growth inhibition of human OVCAR5 cells after 48 hrs by sulforhodamine B assay; assay type: functional; conditions: OVCAR-5, 48 h; how it was run: as §1
Malme-3M = assay: Growth inhibition of human MALME-3M cells after 48 hrs by sulforhodamine B assay; assay type: functional; how it was run: as §1
UACC-257 = assay: Growth inhibition of human UACC257 cells after 48 hrs by sulforhodamine B assay; assay type: functional; conditions: UACC-257, 48 h; how it was run: as §2
U-251 = assay: Growth inhibition of human U251 cells after 48 hrs by sulforhodamine B assay; assay type: functional; conditions: U-251, 48 h; how it was run: as §2
SK-OV-3 = assay: Growth inhibition of human SKOV3 cells after 48 hrs by sulforhodamine B assay; assay type: functional; conditions: SK-OV-3, 48 h; how it was run: as §1
HCC 2998 = assay: Growth inhibition of human HCC2998 cells after 48 hrs by sulforhodamine B assay; assay type: functional; conditions: HCC 2998, 48 h; how it was run: as §1
NCI-H226 = assay: Growth inhibition of human NCI-H226 cells after 48 hrs by sulforhodamine B assay; assay type: functional; conditions: NCI-H226, 48 h; how it was run: as §1
OVCAR-4 = assay: Growth inhibition of human OVCAR4 cells after 48 hrs by sulforhodamine B assay; assay type: functional; conditions: OVCAR-4, 48 h; how it was run: as §1
SF-295 = assay: Growth inhibition of human SF295 cells after 48 hrs by sulforhodamine B assay; assay type: functional; conditions: SF-295, 48 h; how it was run: as §1
UACC-62 = assay: Growth inhibition of human UACC62 cells after 48 hrs by sulforhodamine B assay; assay type: functional; conditions: UACC-62, 48 h; how it was run: as §2
SF-268 = assay: Growth inhibition of human SF268 cells after 48 hrs by sulforhodamine B assay; assay type: functional; conditions: SF-268, 48 h; how it was run: as §1
HCT-15 = assay: Growth inhibition of human HCT15 cells after 48 hrs by sulforhodamine B assay; assay type: functional; conditions: HCT-15, 48 h; how it was run: as §1
MDA-MB-435 = assay: Growth inhibition of human MDA-MB-435 cells after 48 hrs by sulforhodamine B assay; assay type: functional; conditions: MDA-MB-435, 48 h; how it was run: as §1
A549 = assay: Growth inhibition of human A549 cells after 48 hrs by sulforhodamine B assay; assay type: functional; conditions: A549, 48 h; how it was run: as §1
HCT-116 = assay: Growth inhibition of human HCT116 cells after 48 hrs by sulforhodamine B assay; assay type: functional; conditions: HCT-116, 48 h; how it was run: as §1
DU-145 = assay: Growth inhibition of human DU145 cells after 48 hrs by sulforhodamine B assay; assay type: functional; conditions: DU-145, 48 h; how it was run: as §1
HT-29 = assay: Growth inhibition of human HT-29 cells after 48 hrs by sulforhodamine B assay; assay type: functional; conditions: HT-29, 48 h; how it was run: as §1
A498 = assay: Growth inhibition of human A498 cells after 48 hrs by sulforhodamine B assay; assay type: functional; conditions: A498, 48 h; how it was run: as §1
HOP-62 = assay: Growth inhibition of human HOP62 cells after 48 hrs by sulforhodamine B assay; assay type: functional; conditions: HOP-62, 48 h; how it was run: as §1
COLO 205 = assay: Growth inhibition of human COLO205 cells after 48 hrs by sulforhodamine B assay; assay type: functional; conditions: COLO 205, 48 h; how it was run: as §1
IGROV-1 = assay: Growth inhibition of human IGROV1 cells after 48 hrs by sulforhodamine B assay; assay type: functional; conditions: IGROV-1, 48 h; how it was run: as §1
UO-31 = assay: Growth inhibition of human UO31 cells after 48 hrs by sulforhodamine B assay; assay type: functional; conditions: UO-31, 48 h; how it was run: as §2
ACHN = assay: Growth inhibition of human ACHN cells after 48 hrs by sulforhodamine B assay; assay type: functional; how it was run: as §1
SNB-75 = assay: Growth inhibition of human SNB75 cells after 48 hrs by sulforhodamine B assay; assay type: functional; conditions: SNB-75, 48 h; how it was run: as §2
MDA-MB-231 = assay: Growth inhibition of human MDA-MB-231 cells after 48 hrs by sulforhodamine B assay; assay type: functional; conditions: MDA-MB-231, 48 h; how it was run: as §1
SNB-19 = assay: Growth inhibition of human SNB19 cells after 48 hrs by sulforhodamine B assay; assay type: functional; conditions: SNB-19, 48 h; how it was run: as §2
MT4 = assay: Antiproliferative activity against human MT4 cells assessed as reduction of growth by MTT assay; assay type: functional, cell-based
How it was run: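 MT-4 lymphoblastoid T cells (ATCC) in RPMI 1640 with 10% FCS, penicillin/streptomycin, checked for mycoplasma. 1 × 10⁴ mock-infected cells per well with serial dilutions from a 100 mM DMSO stock. Incubated 4 days at 37 °C, viable cells counted by MTT. IC50 versus untreated controls by linear regression. Mean of three separate experiments.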

MCF7 = assay: Growth inhibition of human MCF7 cells after 48 hrs by sulforhodamine B assay; assay type: functional; conditions: MCF7, 48 h; how it was run: as §1
[1] = Growth inhibition of human Hs 578T cells after 48 hrs by sulforhodamine B assay; assay type: functional; how it was run: as §1
HOP-92 = assay: Growth inhibition of human HOP92 cells after 48 hrs by sulforhodamine B assay; assay type: functional; conditions: HOP-92, 48 h; how it was run: as §1
RXF 393 = assay: Growth inhibition of human RXF393 cells after 48 hrs by sulforhodamine B assay; assay type: functional; conditions: RXF 393, 48 h; how it was run: as §1

## O=CN1CCN(C(=O)c2ccco2)C1=S
LOX IMVI
  GI50: 3.4 µM
BT-549
  GI50: 2.3 µM
786-0
  GI50: 3.3 µM
SK-MEL-28
  GI50: 26.2 µM
PC-3
  GI50: 5 µM
NCI-H322M
  GI50: 18.5 µM
CCRF-CEM
  GI50: 3.6 µM
SN12C
  GI50: 5.3 µM
MOLT-4
  GI50: 4.6 µM
MDA-N
  GI50: 9.1 µM
OVCAR-5
  GI50: 18 µM
Malme-3M
  GI50: 8.3 µM
UACC-257
  GI50: 11.7 µM
U-251
  GI50: 14.1 µM
SK-OV-3
  GI50: 26.6 µM
HCC 2998
  GI50: 13.4 µM
NCI-H226
  GI50: 28.5 µM
OVCAR-4
  GI50: 18.6 µM
SF-295
  GI50: 21.4 µM
UACC-62
  GI50: 5 µM
SF-268
  GI50: 3.9 µM
HCT-15
  GI50: 5.6 µM
MDA-MB-435
  GI50: 6.4 µM
A549
  GI50: 12.5 µM
HCT-116
  GI50: 10.2 µM
DU-145
  GI50: 2.5 µM
HT-29
  GI50: 7.5 µM
A498
  GI50: 16.5 µM
HOP-62
  GI50: 12 µM
COLO 205
  GI50: 8.7 µM
IGROV-1
  GI50: 7.5 µM
UO-31
  GI50: 4.5 µM
ACHN
  GI50: 6.5 µM
SNB-75
  GI50: 8.6 µM
MDA-MB-231
  GI50: 15.9 µM
SNB-19
  GI50: 24.6 µM
MT4
  IC50: 9 µM
MCF7
  GI50: 2.7 µM
[1]
  GI50: 11 µM
HOP-92
  GI50: 11.5 µM
RXF 393
  GI50: 3.3 µM

## O=C(c1ccco1)N1CCN(C(=O)c2ccco2)C1=S
LOX IMVI
  GI50: 3.4 µM
BT-549
  GI50: 4.6 µM
786-0
  GI50: 3.3 µM
SK-MEL-28
  GI50: 5.5 µM
PC-3
  GI50: 3.9 µM
NCI-H322M
  GI50: 15.7 µM
CCRF-CEM
  GI50: 1.2 µM
SN12C
  GI50: 3.5 µM
MOLT-4
  GI50: 0.3 µM
MDA-N
  GI50: 5 µM
OVCAR-5
  GI50: 17.8 µM
Malme-3M
  GI50: 3.7 µM
UACC-257
  GI50: 4.6 µM
U-251
  GI50: 9 µM
SK-OV-3
  GI50: 16 µM
HCC 2998
  GI50: 12.4 µM
NCI-H226
  GI50: 28.7 µM
OVCAR-4
  GI50: 15.6 µM
SF-295
  GI50: 16.9 µM
UACC-62
  GI50: 3.2 µM
SF-268
  GI50: 2.7 µM
HCT-15
  GI50: 4.1 µM
MDA-MB-435
  GI50: 4 µM
A549
  GI50: 9.8 µM
HCT-116
  GI50: 7.3 µM
DU-145
  GI50: 2.7 µM
HT-29
  GI50: 5 µM
A498
  GI50: 16.6 µM
HOP-62
  GI50: 8.7 µM
COLO 205
  GI50: 9.4 µM
IGROV-1
  GI50: 6.7 µM
UO-31
  GI50: 3.7 µM
ACHN
  GI50: 4.7 µM
SNB-75
  GI50: 10.4 µM
MDA-MB-231
  GI50: 12.2 µM
SNB-19
  GI50: 25.4 µM
MT4
  IC50: 7.4 µM
MCF7
  GI50: 3 µM
[1]
  GI50: 6.8 µM
HOP-92
  GI50: 12.7 µM
RXF 393
  GI50: 3.6 µM
